The source made the active and inactive calls. The calls are words filed in the database; no cut-off is given here.
Key:
Dentine [1] = experiment: Induction of modification in human molar dentin assessed as sum of percentage of apparent modulus elasticity and percentage of collagen remaining after […] at 3.5 mg; format: functional, tissue-based
[2] = Stability in human molar dentin at 3.5 mg after 1 hr by flexural assay; format: ADME, tissue-based, Dentine; settings: in vitro
Dentine [3] = experiment: Induction of elasticity in human molar dentin at 3.5 mg after 1 hr by flexural assay; format: functional, tissue-based
Procedure, shortened: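 Read-out is modulus of elasticity (MPa), measured mechanically on the dentin. This avoids colorimetric, fluorescence or UV detection.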

Dentine [4] = experiment: Induction of elasticity in human molar dentin assessed as fold change at 3.5 mg after 1 hr by flexural assay relative to untreated control; format: functional
Hathewaya histolytica = experiment: Inhibition of Clostridium histolyticum collagenase-induced degradation of human molar dentin assessed as reduction in at 3.5 mg after 1 hr followed by collagenase treatment and measured after 24 hrs relative to control
Procedure, shortened: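 Resistance to proteolytic biodegradation is measured gravimetrically as percent mass gain or loss of the dentin. This avoids colorimetric, fluorescence or UV detection.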

| SMILES | Stability [2] | inhibition (Hathewaya histolytica) [%] | Activity (Dentine [1]) | Activity (Dentine [3]) | fold change (FC) (Dentine [4]) |
| --- | --- | --- | --- | --- | --- |
| Oc1cc(O)c2c(c1)O[C@@H](c1ccc(O)c(O)c1)[C@H](O)[C@H]2c1c(O)cc(O)c2c1O[C@H](c1ccc(O)c(O)c1)[C@@H](O)C2 | Stable | – | Active | inactive | – |
| Oc1cc(O)c2c(c1)O[C@H](c1ccc(O)c(O)c1)[C@H](O)[C@H]2c1c(O)cc(O)c2c1O[C@H](c1ccc(O)c(O)c1)[C@H](O)C2 [PROCYANIDIN B2] | Stable | – | Active | inactive | – |
| Oc1cc(O)c2c(c1)O[C@H](c1ccc(O)c(O)c1)[C@H](O)[C@H]2c1c(O)cc(O)c2c1O[C@@H](c1ccc(O)c(O)c1)[C@@H](O)C2 | Stable | – | Active | inactive | – |
| Oc1cc(O)c2c(c1)O[C@H](c1ccc(O)c(O)c1)[C@H](O)[C@H]2c1c(O)cc(O)c2c1O[C@H](c1ccc(O)c(O)c1)[C@@H](O)C2 [PROCYANIDIN B1] | Stable | – | – | inactive | – |
| Oc1cc(O)c2c(c1)O[C@H](c1ccc(O)c(O)c1)[C@H](O)[C@H]2c1c(O)cc(O)c2c1O[C@@H](c1ccc(O)c(O)c1)[C@H](O)C2 | Stable | – | – | inactive | – |
| Oc1cc(O)c2c(c1)O[C@@H](c1ccc(O)c(O)c1)[C@H](O)[C@H]2c1c(O)cc(O)c2c1O[C@H](c1ccc(O)c(O)c1)[C@H](O)C2 | Stable | – | Active | inactive | – |

Second part, led by results:

| Stability [2] | inhibition (Hathewaya histolytica) [%] | SMILES | Activity (Dentine [1]) | Activity (Dentine [3]) | fold change (FC) (Dentine [4]) |
| --- | --- | --- | --- | --- | --- |
| Stable | 70 to 80 | Oc1cc(O)c2c(c1)O[C@H](c1ccc(O)c(O)c1)[C@H](O)[C@H]2c1c(O)cc(O)c2c1O[C@H](c1ccc(O)c(O)c1)[C@H](O)[C@H]2c1c(O)cc(O)c2c1O[C@@H](c1ccc(O)c(O)c1)[C@H](O)C2 | Active | – | 5.5 |
| Stable | 70 to 80 | Oc1cc(O)c2c(c1)O[C@H](c1ccc(O)c(O)c1)[C@H](O)[C@H]2c1c(O)cc(O)c2c1O[C@H](c1ccc(O)c(O)c1)[C@H](O)[C@H]2c1c(O)cc(O)c2c1O[C@H](c1ccc(O)c(O)c1)[C@@H](O)C2 | Active | – | 5 |
| Stable | – | Oc1cc(O)c2c(c1)O[C@H](c1ccc(O)c(O)c1)[C@@H](O)[C@@H]2c1c(O)cc(O)c2c1O[C@H](c1ccc(O)c(O)c1)[C@@H](O)C2 | – | inactive | – |

— ChEMBL document CHEMBL4414559, “Proanthocyanidin Dimers and Trimers from Vitis vinifera Provide Diverse Structural Motifs for the Evaluation of Dentin Biomodification” (J Nat Prod, 2019)
